Reference: article PMC11842988 (Journal for Immunotherapy of Cancer, 2025)
Entries after “also recorded” stand apart in the source; their conditions may differ.

Key:
[1] = system: OMP-/TAAp-specific CD8+ T cells in HD PBMCs; type: cell-based, human; conditions: HLA-A2+ HD PBMCs after IVS with OMPs; average unless stated
How it was run: (§1)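 HLA-A*02:01 donor PBMCs pulsed 24 h with OMPs (10 µM), CD137-enriched, expanded 8 days on anti-CD3/CD28 with IL-2/7/15/21. Restimulated every 10 days with mitomycin C-treated T2 cells loaded with peptide and β2-microglobulin. Antigen-specific frequency measured by CD8 plus pMHC tetramer staining. Per-donor cross-reactivity (%) computed from the TAA-specific and OMP-specific CD8+ percentages.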

[2] = system: TAAp-specific CD8+ T cells, A2/DR1 mice; type: in vivo, mouse; conditions: for TAAp-specific response, OMP versus TAAp immunization: figure 2F; for TAAp-specific IFN-γ response after OMP immunization: ex vivo restimulation with TAAp
How it was run: (§2)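 HLA-A2/DR1 transgenic mice primed day 0, boosted day 14, s.c., with class I peptide (5, 30 or 95 nmol) plus UCP2 helper (30–100 µg) in Montanide ISA 51 VG (50:50). Spleens taken day 21 post-prime, or day 30 in the tumour study; RBCs lysed. 2×10^5 splenocytes/well restimulated ~20 h with 10 µM peptide at 37°C. PMA/ionomycin and EZH2-B2 controls. Media background subtracted; IFN-γ spots per 10^6 T cells.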

[3] = system: SARC-A2-hCD20-GFP sarcoma cells; test: Tumor protection model, SARC-A2-hCD20-GFP sarcoma in A2/DR1 mice; type: in vivo, mouse; conditions: OMP72 prime-boost, 0.5×10^6 SARC-A2-hCD20-GFP cells s.c., n=8 mice
How it was run: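 A2/DR1 mice given the prime-boost regimen (days 0 and 14). On day 21 post-prime, 0.5×10^6 SARC-A2-hCD20-GFP or SARC-A2-GFP sarcoma cells in PBS injected s.c. in the right flank; naïve mice as controls. Tumours measured by caliper twice weekly over 30 days (mm2). Endpoint at ≥300 mm2; n=8 per group.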

[4] = system: human CD20 on SARC-A2-hCD20-GFP cells; test: hCD20 expression of tumor cells at day 30; type: in vivo, mouse; conditions: OMP72-immunized mice still bearing tumors, day 30, n=4
[5] = system: OMP-specific CD8+ T cells, A2/DR1 mice; test: IFN-γ ELISpot of splenocytes from immunized A2/DR1 mice, restimulation with OMP; type: in vivo, mouse; conditions: ELISpot day 30
How it was run: as §2

[6] = system: splenocytes pulsed with OMPs; test: In vivo cytotoxicity in humanized HLA-A2 mice, OMP-pulsed splenocytes; set-up: species or system mouse; conditions: online supplemental figure 2
How it was run: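 Immunised A2/DR1 mice challenged i.v. 6 days post-boost; naïve mice received the same cells. Splenocytes from unimmunised syngeneic donors were pulsed with individual peptides (bright dye) and mixed 1:1 with unpulsed cells (dim dye). Read out 20 h later by flow cytometry. Specific lysis (%) = (% targets in naïve − % in immunised)/% in naïve × 100.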

[7] = system: patient CD8+ T cells; test: Intracellular cytokine staining; type: cell-based, human; conditions: for Cytokine levels after restimulation (ICS): post-IVS with OMPs
How it was run: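 Patient PBMCs expanded 12 days in vitro with the three-peptide bacterial pool (1 µg/mL each, added day 1) in IMDM/10% human serum/β-ME. IL-2 (2 ng/mL) added on day 3 and again on days 5, 7 and 9. Cells then restimulated with the indicated peptides. Intracellular IFN-γ, TNF, IL-2, CD154 and CD107a reported as % positive T cells.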

[8] = system: OMP-loaded T2 cells; test: Cytotoxicity of sorted TAAp-specific T cells on OMP-loaded T2 cells; type: cell-based, human; conditions: 24 h, EZH2-loaded T2 as control
How it was run: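 Patient PBMCs stimulated 12 days in vitro with the three-peptide OMP pool. TAAp-tetramer+ CD8+ T cells sorted, then expanded on anti-CD3/CD28 activator with IL-2 (50 U/mL), IL-7, IL-15 and IL-21. CellTrace Violet-labelled T2 cells co-cultured with these T cells, peptide (OMP or EZH2 control) and β2-microglobulin at 37°C for 24 h in 50% RPMI/50% X-vivo 15. Media-only control. CD8 and near-IR live/dead stains; duplicates.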

[9] = system: antigen-specific CD8+ T cells in patient PBMCs; test: Tetramer staining of patient PBMCs after 12 days IVS with OMPs; type: cell-based, human; conditions: patients, EO2401
How it was run: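 Thawed patient PBMCs (2.5–3.5×10^6/well) rested 24 h, then given the OMP pool (1 µg/mL each) on day 1. IL-2 (2 ng/mL) added from day 3, with splits and feeds; harvested day 12. Stained 30 min at RT with separate OMP and TAAp tetramer mixes (2.5 µg/mL each), or matched pairs for cross-reactivity. Then CD4/CD8/CD14/CD19 and Zombie Aqua, 20 min 4°C. ≥600,000 cells acquired; % of live CD8+.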

[10] = system: antigen-specific CD8+ T cells in patient PBMCs; test: Tetramer staining of patient PBMCs ex vivo; type: cell-based, human
[11] = system: OMP-specific CD8+ T cells in HD PBMCs; test: Prevalence of OMP-specific CD8+ T cells in healthy donors; type: cell-based, human
How it was run: as §1

Sequence: ALNPELLAL [OMP12]
- Cross-reactivity OMP/TAAp in healthy donor CD8+ T cells [1]: above 66%
- TAAp-specific response, OMP versus TAAp immunization [2]: superior immunogenicity

Sequence: AMNSLSLYI [OMP72]
- Tumor protection after immunization [3]: half of the A2/DR1 mice; also recorded: could induce protection against CD20-expressing tumor cells
- Tumor cells with loss of CD20 surface expression in non-controlled tumors [4]: 99%
- OMP72-specific IFN-γ-producing cells in responsive versus non-responsive mice [5]: comparable levels
- Individual OMP-specific CTL activity [6]: negligible

Sequence: FLAFVPLQL [OMP65]
- TAAp-specific IFN-γ response after OMP immunization [2]: > 5,000 SFU
- TAAp-specific response, OMP versus TAAp immunization [2]: superior immunogenicity

Sequence: FLPFGFILPV [OMP16]
- TAAp-specific IFN-γ response after OMP immunization [2]: < 2,000 SFU
- TAAp-specific response, OMP versus TAAp immunization [2]: superior immunogenicity
- Cytokine levels after restimulation (ICS) [7]: stronger cytokine levels
- Killing of OMP-loaded T2 cells by corresponding TAAp-tetramer+ T cells [8]: specifically killed
- OMP-specific T cells also recognizing the matched TAAp [9]: 1%

Sequence: FLYDVRTYL [OMP10]
- Cross-reactivity OMP/TAAp in healthy donor CD8+ T cells [1]: below 33%

Sequence: FMLGEFLKL [OMP17]
- Cross-reactivity OMP/TAAp in healthy donor CD8+ T cells [1]: above 66%
- TAAp-specific IFN-γ response after OMP immunization [2]: > 5,000 SFU
- TAAp-specific response, OMP versus TAAp immunization [2]: superior immunogenicity
- Simultaneous cytokine production on restimulation (polyfunctionality) ([7]; Patient #1, weeks 88 and 100): IFN-γ, TNF-α and CD107a simultaneously
- Cytokine levels after restimulation (ICS) [7]: stronger cytokine levels
- Killing of OMP-loaded T2 cells by corresponding TAAp-tetramer+ T cells [8]: specifically killed
- OMP-specific T cells also recognizing the matched TAAp [9]: 80%
- BIRC5-specific CD8+ T cells of total circulating CD8+ T cells ([10]; Patient #1): more than 20%
- Tetramer+ T cells of total circulating CD8+ T cells, week 44 ([10]; Patient #1, ex vivo, week 44): 3.27%
- Tetramer+ T cells of total circulating CD8+ T cells, week 88 ([10]; Patient #1, ex vivo, week 88): 17.4%
- Tetramer+ T cells of total circulating CD8+ T cells, week 100 ([10]; Patient #1, ex vivo, week 100, listed as EO2317): 32%

Sequence: LLFGAPALL [BAFF-R77-85, reference compound]
- TAAp-specific response, OMP versus TAAp immunization [2]: weaker when mice were immunized with TAAps than with their mimic OMPs

Sequence: LMDLSTTEV [OMP18]
- Cross-reactivity OMP/TAAp in healthy donor CD8+ T cells [1]: below 33%
- TAAp-specific IFN-γ response after OMP immunization [2]: < 2,000 SFU
- Cytokine levels after restimulation (ICS) [7]: stronger cytokine levels
- Killing of OMP-loaded T2 cells by corresponding TAAp-tetramer+ T cells [8]: specifically killed
- OMP-specific T cells also recognizing the matched TAAp [9]: around 20%

Sequence: LMFGAPALV [OMP66]
- TAAp-specific IFN-γ response after OMP immunization [2]: > 5,000 SFU
- TAAp-specific response, OMP versus TAAp immunization [2]: superior immunogenicity

Sequence: SLPDRILTV [OMP11]
- Cross-reactivity OMP/TAAp in healthy donor CD8+ T cells [1]: below 33%

Sequence: YIFEHPETA [OMP64]
- Cross-reactivity OMP/TAAp in healthy donor CD8+ T cells [1]: below 33%
- Prevalence of OMP-specific CD8+ T cells in HLA-A2+ PBMC samples [11]: 67%
- TAAp-specific IFN-γ response after OMP immunization [2]: < 2,000 SFU
- Individual OMP-specific CTL activity [6]: lower
